Assay results as given in ChEMBL document CHEMBL4196006, “Aryl thiosemicarbazones for the treatment of trypanosomatidic infections” (Eur J Med Chem, 2018).
Calls of active or inactive are those of the source. The rule behind the calls is not given here.

What was measured:
[1] = system: Trypanosoma brucei; test: Antitrypanosomal activity against Trypanosoma brucei Lister 427 bloodstream form assessed as parasite growth inhibition at 50 uM after 72 hrs by SYBR Green assay relative to control; type: functional; conditions: for inhibition of growth at 50 µM: Lister 427, 72 h, read-out: GI
[2] = system: Leishmania infantum; test: Antileishmanial activity against Leishmania infantum amastigote form assessed as parasite growth inhibition at 50 uM after 72 hrs by steady-Glo reagent based assay relative to control; type: functional
Method in brief: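 Intramacrophage L. infantum amastigotes in THP-1-derived macrophages, tested at 50 μM or in dose-response. Plates held 72 h at 37 °C, 5% CO2. Medium was replaced by PBS, macrophages lysed, and parasites read by Steady-Glo luminescence. High-content imaging gave host cell number, infection ratio (infected/total cells) and parasites per infected cell. Values are means of at least two independent experiments.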

[3] = system: Trypanosoma cruzi; test: Antitrypanosomal activity against Trypanosoma cruzi amastigote form infected in human U2OS cells assessed as parasite growth inhibition at 50 uM after 72 hrs relative to control; type: functional; conditions: read-out: GI
Method in brief: (§1)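 U2OS monolayers grown for 24 h, then infected with tissue-derived trypomastigotes of T. cruzi Y strain. Compounds were added 24 h after infection at 50 μM (single-point) or in dose-response, with 72 h exposure. Plates were fixed, stained and analysed by high-content imaging; activity was normalized to infected and non-infected controls. Means of at least two experiments; benznidazole as reference.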

[4] = system: Trypanosoma cruzi; test: Antitrypanosomal activity against Trypanosoma cruzi amastigote form infected in human U2OS cells assessed as parasite growth inhibition after 72 hrs; type: functional, organism-based; method in brief: as §1
[5] = system: Trypanosoma brucei; test: Antitrypanosomal activity against Trypanosoma brucei Lister 427 bloodstream form at 10 uM after 72 hrs by resazurin dye-based assay relative to control; type: functional
[6] = system: Trypanosoma brucei; test: Potentiation of methotrexate-induced antitrypanosomal activity against Trypanosoma brucei Lister 427 bloodstream form at 10 uM after 72 hrs by resazurin dye-based assay relative to control; type: functional
[7] = biological target: T1, CYP1A2 (Homo sapiens, UniProt P05177); test: Inhibition of human microsomal CYP1A2 expressed in baculovirus infected BTI-TN-5B1-4 cells at 10 uM incubated for 30 mins by luciferase assay relative to control; type: ADME
T1 sequence (P05177 whole entry): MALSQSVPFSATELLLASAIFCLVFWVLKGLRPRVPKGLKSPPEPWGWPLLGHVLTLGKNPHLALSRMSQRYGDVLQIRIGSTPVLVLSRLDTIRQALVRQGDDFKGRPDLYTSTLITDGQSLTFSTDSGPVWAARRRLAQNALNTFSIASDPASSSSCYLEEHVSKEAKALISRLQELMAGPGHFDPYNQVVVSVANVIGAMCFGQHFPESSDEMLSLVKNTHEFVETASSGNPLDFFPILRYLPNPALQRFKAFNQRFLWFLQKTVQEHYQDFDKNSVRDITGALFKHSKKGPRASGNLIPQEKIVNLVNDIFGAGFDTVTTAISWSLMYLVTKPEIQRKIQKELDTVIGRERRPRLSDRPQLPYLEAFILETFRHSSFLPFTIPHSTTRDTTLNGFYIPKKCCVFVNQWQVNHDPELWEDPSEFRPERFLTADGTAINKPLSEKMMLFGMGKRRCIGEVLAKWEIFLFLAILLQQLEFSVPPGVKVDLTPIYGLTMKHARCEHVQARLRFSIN
Method in brief: (§2)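 CYP1A2, 2C9, 2C19, 2D6 and 3A4 in microsomes from baculovirus-infected insect cells, each with a P450-Glo luminogenic substrate. Inhibition read as loss of light; single-point at 10 μM, triplicate.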

[8] = system: Trypanosoma brucei; test: Potentiation of methotrexate-induced antitrypanosomal activity against Trypanosoma brucei Lister 427 bloodstream form at 10 uM after 72 hrs by resazurin dye-based assay; type: functional
[9] = biological target: hERG (KCNH2) (Homo sapiens, UniProt Q12809); test: Inhibition of human ERG at 10 uM incubated for 2 hrs by fluorescence polarisation assay relative to control
[10] = biological target: CYP2C9 (Homo sapiens, UniProt P11712); test: Inhibition of human microsomal CYP2C9 expressed in baculovirus infected BTI-TN-5B1-4 cells at 10 uM incubated for 30 mins by luciferase assay relative to control; type: ADME; method in brief: as §2
[11] = biological target: CYP2C19 (Homo sapiens, UniProt P33261); test: Inhibition of human microsomal CYP2C19 expressed in baculovirus infected BTI-TN-5B1-4 cells at 10 uM incubated for 30 mins by luciferase assay relative to control; type: ADME; method in brief: as §2
[12] = biological target: CYP2D6 (Homo sapiens, UniProt P10635); test: Inhibition of human microsomal CYP2D6 expressed in baculovirus infected BTI-TN-5B1-4 cells at 10 uM incubated for 30 mins by luciferase assay relative to control; type: ADME; method in brief: as §2
[13] = biological target: CYP3A4 (Homo sapiens, UniProt P08684); test: Inhibition of human microsomal CYP3A4 expressed in baculovirus infected BTI-TN-5B1-4 cells at 10 uM incubated for 30 mins by luciferase assay relative to control; type: ADME; method in brief: as §2
[14] = biological target: Aurora kinase B (Homo sapiens, UniProt Q96GD4); test: Inhibition of recombinant full-length human aurora B kinase expressed in baculovirus system at 10 uM using MBP as substrate incubated for 45 mins by ADP-glo kinase assay; conditions: probe MBP
Method in brief: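 Aurora B activity measured as ADP formation via coupled luciferase ADP-Glo luminescence; single-point at 10 μM, triplicate.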

[15] = Cytotoxicity against human 786-O cells assessed as inhibition of mitochondrial viability at 10 uM after 6 hrs by CMXRos staining based assay relative to control; type: cell-based, 786-0; conditions: read-out: INH
Method in brief: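 Mitochondrial toxicity monitored by MitoTracker Red CMXRos uptake and high-content imaging; compound at 10 μM, triplicate.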

[16] = Cytotoxicity against human THP1 cells assessed as viable cells at 100 uM after 72 hrs by MTT assay relative to control; type: cell-based, THP-1; conditions: read-out: Activity
Method in brief: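 THP-1-derived macrophages exposed to compounds for 72 h, tested at 100 μM or in dose-response; viability read by MTT colorimetric assay.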

[17] = Cytotoxicity against human U2OS cells assessed as viable cells at 50 uM after 72 hrs by MTT assay relative to control; type: cell-based; conditions: read-out: Activity
[18] = Selectivity index, ratio of CC50 for human U2OS cells to EC50 for Trypanosoma cruzi amastigote form; type: toxicity; conditions: read-out: Ratio CC50/EC50
Method in brief: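 Selectivity index = CC50 in the human host or cytotoxicity cell line divided by parasite EC50.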

[19] = biological target: T2, Pteridine reductase, putative (Trypanosoma brucei) (UniProt Q581W1); test: Inhibition of Trypanosoma brucei PTR1 at 50 uM using H2B as substrate in presence of NADPH by photometric analysis relative to control
T2 sequence (whole entry): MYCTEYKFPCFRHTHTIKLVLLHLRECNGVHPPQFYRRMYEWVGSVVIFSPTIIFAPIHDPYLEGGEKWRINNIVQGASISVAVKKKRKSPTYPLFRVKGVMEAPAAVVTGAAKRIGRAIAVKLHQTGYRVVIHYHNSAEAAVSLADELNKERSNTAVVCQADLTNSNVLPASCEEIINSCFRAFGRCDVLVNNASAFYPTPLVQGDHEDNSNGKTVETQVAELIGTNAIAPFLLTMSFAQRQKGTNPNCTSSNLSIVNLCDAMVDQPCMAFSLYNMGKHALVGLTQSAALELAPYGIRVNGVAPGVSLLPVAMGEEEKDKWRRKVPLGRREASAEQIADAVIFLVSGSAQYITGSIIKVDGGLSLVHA

[20] = biological target: T3, Pteridine reductase 1 (Leishmania major) (UniProt Q01782); test: Inhibition of Leishmania major PTR1 at 50 uM using H2B as substrate in presence of NADPH by photometric analysis relative to control
T3 sequence (whole entry): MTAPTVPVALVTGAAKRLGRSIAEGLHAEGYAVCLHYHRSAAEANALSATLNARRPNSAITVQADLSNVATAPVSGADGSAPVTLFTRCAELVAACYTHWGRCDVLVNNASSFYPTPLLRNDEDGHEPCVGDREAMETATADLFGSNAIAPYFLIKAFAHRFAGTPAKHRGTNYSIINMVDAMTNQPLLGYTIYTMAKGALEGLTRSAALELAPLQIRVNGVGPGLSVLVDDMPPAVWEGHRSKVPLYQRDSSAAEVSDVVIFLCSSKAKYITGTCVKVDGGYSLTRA

[21] = Cytotoxicity against human U2OS cells assessed as decrease in viable cells after 72 hrs by cell number count in anti-T. cruzi high content imaging assay; conditions: U2OS cells
[22] = Cytotoxicity against human A549 cells assessed as growth inhibition at 10 uM after 48 hrs by CellTiter-Glo assay relative to control; values are per cent of control; conditions: A549 cells
[23] = Cytotoxicity against human WI38 cells assessed as growth inhibition at 10 uM after 48 hrs by CellTiter-Glo assay relative to control; values are per cent of control; conditions: WI38 cells
[24] = system: Trypanosoma brucei; test: Antitrypanosomal activity against Trypanosoma brucei Lister 427 bloodstream form after 72 hrs by SYBR Green assay; type: functional, organism-based; conditions: Lister 427, 72 h

Sequence of hERG (KCNH2) (Q12809 whole entry): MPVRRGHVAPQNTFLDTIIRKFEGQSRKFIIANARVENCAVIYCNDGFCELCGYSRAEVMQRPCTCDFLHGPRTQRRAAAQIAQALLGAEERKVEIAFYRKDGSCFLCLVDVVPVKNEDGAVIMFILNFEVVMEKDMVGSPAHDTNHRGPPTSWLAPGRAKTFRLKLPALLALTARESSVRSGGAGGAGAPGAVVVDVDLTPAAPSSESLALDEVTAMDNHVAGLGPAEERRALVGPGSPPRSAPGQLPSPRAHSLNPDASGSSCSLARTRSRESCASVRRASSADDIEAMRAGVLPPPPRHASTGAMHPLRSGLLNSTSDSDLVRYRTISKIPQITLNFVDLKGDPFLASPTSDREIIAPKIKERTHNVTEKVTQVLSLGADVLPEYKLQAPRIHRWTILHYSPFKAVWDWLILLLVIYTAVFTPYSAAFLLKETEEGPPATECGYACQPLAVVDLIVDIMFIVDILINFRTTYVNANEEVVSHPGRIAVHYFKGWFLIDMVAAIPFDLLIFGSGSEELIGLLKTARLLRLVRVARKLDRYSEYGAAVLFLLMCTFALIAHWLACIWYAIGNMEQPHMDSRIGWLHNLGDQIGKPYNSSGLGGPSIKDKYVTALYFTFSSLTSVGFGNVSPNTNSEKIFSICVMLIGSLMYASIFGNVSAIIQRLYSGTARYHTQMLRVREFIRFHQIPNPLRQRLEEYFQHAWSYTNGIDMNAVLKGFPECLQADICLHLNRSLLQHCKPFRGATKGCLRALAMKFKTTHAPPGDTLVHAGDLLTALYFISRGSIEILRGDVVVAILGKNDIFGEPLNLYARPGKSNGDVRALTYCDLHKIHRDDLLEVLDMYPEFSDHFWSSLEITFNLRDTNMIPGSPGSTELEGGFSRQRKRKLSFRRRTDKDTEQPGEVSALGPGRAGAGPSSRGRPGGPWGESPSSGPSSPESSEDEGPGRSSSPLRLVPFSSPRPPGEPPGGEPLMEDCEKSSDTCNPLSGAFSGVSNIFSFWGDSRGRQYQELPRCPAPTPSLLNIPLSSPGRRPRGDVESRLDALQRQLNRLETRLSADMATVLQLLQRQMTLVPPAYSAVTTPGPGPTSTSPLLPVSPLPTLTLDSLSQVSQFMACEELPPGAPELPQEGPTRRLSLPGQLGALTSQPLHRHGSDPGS
Sequence of CYP2C9 (P11712 whole entry): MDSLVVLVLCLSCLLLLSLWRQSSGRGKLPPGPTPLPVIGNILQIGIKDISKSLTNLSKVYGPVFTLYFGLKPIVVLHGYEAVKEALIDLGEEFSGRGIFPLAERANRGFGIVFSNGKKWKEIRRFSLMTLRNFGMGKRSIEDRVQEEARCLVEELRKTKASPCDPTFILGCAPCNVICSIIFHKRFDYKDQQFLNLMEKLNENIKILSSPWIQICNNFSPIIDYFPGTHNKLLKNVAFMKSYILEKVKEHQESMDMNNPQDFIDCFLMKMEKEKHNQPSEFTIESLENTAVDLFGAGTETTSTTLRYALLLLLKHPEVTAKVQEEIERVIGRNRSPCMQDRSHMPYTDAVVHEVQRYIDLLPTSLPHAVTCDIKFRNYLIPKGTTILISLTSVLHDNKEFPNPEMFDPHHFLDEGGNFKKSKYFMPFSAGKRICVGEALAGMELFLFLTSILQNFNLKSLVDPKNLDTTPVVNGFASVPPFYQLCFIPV
Sequence of Aurora kinase B (Q96GD4 whole entry): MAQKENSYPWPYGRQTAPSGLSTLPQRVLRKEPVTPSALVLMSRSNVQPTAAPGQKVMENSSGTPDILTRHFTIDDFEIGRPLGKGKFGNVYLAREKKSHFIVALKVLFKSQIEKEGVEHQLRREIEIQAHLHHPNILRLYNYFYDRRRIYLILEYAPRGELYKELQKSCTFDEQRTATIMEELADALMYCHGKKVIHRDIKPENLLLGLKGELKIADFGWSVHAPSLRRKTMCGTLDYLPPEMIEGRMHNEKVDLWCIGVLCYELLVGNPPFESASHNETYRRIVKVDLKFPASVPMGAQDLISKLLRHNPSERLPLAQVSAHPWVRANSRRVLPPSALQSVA
Sequence of CYP2C19 (P33261 whole entry): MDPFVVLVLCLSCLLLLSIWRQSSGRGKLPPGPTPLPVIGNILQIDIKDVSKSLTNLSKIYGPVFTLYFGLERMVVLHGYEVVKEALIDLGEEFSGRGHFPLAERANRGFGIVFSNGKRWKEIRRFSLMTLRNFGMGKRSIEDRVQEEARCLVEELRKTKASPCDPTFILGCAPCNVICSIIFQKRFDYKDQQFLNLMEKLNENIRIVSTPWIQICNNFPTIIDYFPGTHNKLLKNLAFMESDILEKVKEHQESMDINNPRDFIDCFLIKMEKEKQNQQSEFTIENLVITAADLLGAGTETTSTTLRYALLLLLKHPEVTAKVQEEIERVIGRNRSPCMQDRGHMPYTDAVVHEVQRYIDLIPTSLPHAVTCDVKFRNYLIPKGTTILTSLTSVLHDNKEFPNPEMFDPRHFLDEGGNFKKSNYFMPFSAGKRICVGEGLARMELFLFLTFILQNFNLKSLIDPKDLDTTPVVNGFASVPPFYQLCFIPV
Sequence of CYP2D6 (P10635 whole entry): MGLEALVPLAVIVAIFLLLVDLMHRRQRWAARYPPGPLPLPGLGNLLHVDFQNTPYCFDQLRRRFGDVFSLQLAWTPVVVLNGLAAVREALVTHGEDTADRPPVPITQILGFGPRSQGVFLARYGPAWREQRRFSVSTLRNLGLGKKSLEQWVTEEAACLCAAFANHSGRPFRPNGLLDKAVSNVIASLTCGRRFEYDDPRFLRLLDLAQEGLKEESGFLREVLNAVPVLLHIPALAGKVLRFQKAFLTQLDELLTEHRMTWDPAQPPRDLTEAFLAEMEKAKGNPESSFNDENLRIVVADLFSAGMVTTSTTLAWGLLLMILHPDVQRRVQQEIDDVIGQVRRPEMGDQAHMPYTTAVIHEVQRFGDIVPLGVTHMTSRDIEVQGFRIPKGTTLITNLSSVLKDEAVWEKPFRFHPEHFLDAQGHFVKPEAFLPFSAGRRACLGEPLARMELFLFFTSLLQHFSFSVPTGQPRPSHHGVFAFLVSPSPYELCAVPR
Sequence of CYP3A4 (P08684 whole entry): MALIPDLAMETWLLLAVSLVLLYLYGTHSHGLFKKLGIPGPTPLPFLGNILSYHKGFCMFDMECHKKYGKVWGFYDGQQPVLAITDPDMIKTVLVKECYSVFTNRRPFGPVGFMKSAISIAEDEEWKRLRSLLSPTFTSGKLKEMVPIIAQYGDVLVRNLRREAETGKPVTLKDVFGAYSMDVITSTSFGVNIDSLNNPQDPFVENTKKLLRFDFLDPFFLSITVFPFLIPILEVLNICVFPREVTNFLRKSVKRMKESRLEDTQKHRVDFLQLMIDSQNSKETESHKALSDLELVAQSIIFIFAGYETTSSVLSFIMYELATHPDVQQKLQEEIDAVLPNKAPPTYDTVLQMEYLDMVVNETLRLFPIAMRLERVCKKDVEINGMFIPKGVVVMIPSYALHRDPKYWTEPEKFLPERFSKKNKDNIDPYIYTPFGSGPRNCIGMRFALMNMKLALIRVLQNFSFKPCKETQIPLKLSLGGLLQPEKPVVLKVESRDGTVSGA

Row | EC50 [4] [µM] | inhibition at 0.5 h, 10 µM [7] [%] | inhibition at 0.5 h, 10 µM [10] [%] | inhibition at 0.5 h, 10 µM [11] [%] | inhibition at 0.5 h, 10 µM [12] [%] | inhibition at 0.5 h, 10 µM [13] [%] | inhibition at 0.75 h, 10 µM [14] [%] | inhibition [19] | inhibition [20] [%] | Compound | growth inhibition (GI) [2] | inhibition of growth at 50 µM [3] [%] | Activity [5] [%] | Activity [6] [%] | PF [8] | inhibition at 2 h, 10 µM [9] [%] | cytotoxicity at 6 h, 10 µM [15] [%] | viability at 72 h, 100 µM [16] [%] | viability at 72 h, 50 µM [17] [%] | cell growth (% of control) at 48 h, 10 µM [22] [%] | cell growth (% of control) at 48 h, 10 µM [23] [%] | further results
1 | 4.17 | 76.6 | 98.4 | 32.1 | 26.8 | -16.1 | -35.7 | inactive | 3.57 | NC(=S)N/N=C/c1ccc(-c2ccccc2)cc1 | inactive | 95.2 | 19.33 | 80.67 | 1.85 | 38.5 | 16.1 | 46.4 | 116 | 138 | 104 | growth inhibition (GI) [1]: inactive; selectivity ratio [18]: > 1; CC50 at 72 h [21]: > 44 µM
2 |  | 18.6 | -6.44 | -20.6 | -18.9 | -4.38 | 6.53 | 13.7% | 7.6 | NC(=S)N/N=C/c1ccccc1O |  | 86.1 | 17.83 | 62.5 | 1.49 | 4.46 | -1.49 | 54.7 | 58 | 117 | 108 | inhibition of growth at 50 µM [1]: 97.9%; inhibition of growth at 50 µM ([2]; read-out: GI): 24.1%; EC50 [24]: 31.5 µM
3 | 2.29 | 66.6 | -7.51 | -35.9 | -14.4 | -19.8 | -16.2 | 14.9% | 18.4 | N/C(S)=N/N=C/c1cccc(Br)c1 | inactive | 90.8 | 0.83 | 61.17 | 2.44 | 10.7 | 0.71 | 79.3 | 57.3 | 130 | 120 | inhibition of growth at 50 µM [1]: 44.1%; selectivity ratio [18]: > 1; CC50 at 72 h [21]: > 44 µM
